According to ChEMBL document CHEMBL1124191, “Design of rat renin inhibitory peptides” (J Med Chem, 1988):
*1 amine or outer side, *2 acyl side, *3 side chain or, on linkers, in order; H or OH if unused. Where a SMILES comes first, the peptide text is derived from it. [ ]: non-standard residue; d: D form. Ahppa(3S,4S) = O=C(C[C@H](O)[C@H](Cc1ccccc1)N[*:1])[*:2]; ACHPA = O=C(C[C@H](O)[C@H](CC1CCCCC1)N[*:1])[*:2]; 1Nal = N[C@@H](Cc1cccc2ccccc12)C(=O)O; Sta = CC(C)C[C@H](N)[C@@H](O)CC(=O)O; Cha = N[C@@H](CC1CCCCC1)C(=O)O; Chg = N[C@H](C(=O)O)C1CCCCC1; Tle = CC(C)(C)[C@H](N)C(=O)O

Biological target: T1, Renin (Rattus norvegicus, UniProt P08424)
T1 sequence (P08424 whole entry): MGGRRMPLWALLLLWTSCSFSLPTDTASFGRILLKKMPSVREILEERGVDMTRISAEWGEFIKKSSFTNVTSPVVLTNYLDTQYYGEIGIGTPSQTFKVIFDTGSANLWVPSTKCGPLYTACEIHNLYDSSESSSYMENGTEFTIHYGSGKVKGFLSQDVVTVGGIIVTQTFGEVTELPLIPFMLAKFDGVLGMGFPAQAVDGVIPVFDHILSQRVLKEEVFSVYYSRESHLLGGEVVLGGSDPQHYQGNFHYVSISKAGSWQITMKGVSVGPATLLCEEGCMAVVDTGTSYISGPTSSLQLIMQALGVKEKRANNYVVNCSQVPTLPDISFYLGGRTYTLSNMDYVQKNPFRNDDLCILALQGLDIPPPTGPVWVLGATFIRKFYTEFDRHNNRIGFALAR
Experiment: Inhibitory activity against rat plasma renin in vitro.
Format: cell-free
How it was run: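 Pooled EDTA rat plasma with added PMSF 5 mM, 8-hydroxyquinoline 3 mM and extra EDTA 5 mM, at pH 7.4, mixed with serial 1:10 peptide dilutions (Tris/DMSO), split, and incubated 1 h at 37 and 0 °C.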

Row | SMILES | IC50
1 | CC(=O)N[C@@H](Cc1c[nH]cn1)C(=O)N1CCC[C@H]1C(=O)N[C@@H](Cc1ccccc1)C(=O)N[C@@H](Cc1c[nH]cn1)C(=O)N[C@@H](CC(C)C)[C@@H](O)CC(=O)N[C@@H](CC1CCCCC1)C(=O)N[C@@H](Cc1ccccc1)C(N)=O (Ac-HPFH[Sta][Cha]F-NH2) | 2.7 µM
2 | CC(=O)N[C@@H](Cc1cnc[nH]1)C(=O)N1CCC[C@H]1C(=O)N[C@@H](CC1CCCCC1)C(=O)N[C@@H](Cc1cnc[nH]1)C(=O)N[C@@H](CC(C)C)[C@@H](O)CC(=O)N[C@@H](CC(C)C)C(=O)N[C@@H](Cc1ccccc1)C(N)=O (Ac-HP[Cha]H[Sta]LF-NH2) | 0.65 µM
3 | CC(C)[C@H](NC(=O)C[C@H](O)[C@H](Cc1ccccc1)NC(=O)[C@H](Cc1c[nH]cn1)NC(=O)[C@H](Cc1ccccc1)NC(=O)[C@@H]1CCCN1C(=O)[C@H](Cc1c[nH]cn1)NC(=O)[C@@H]1CCCN1)C(=O)N[C@@H](Cc1ccc(O)cc1)C(=O)N[C@@H](CCCCN)C(N)=O (H-PHPFH[Ahppa(3S,4S)]VYK-NH2) | 1.3 µM
4 | COc1ccc(C[C@H](NC(C)=O)C(=O)N2CCC[C@H]2C(=O)N[C@@H](Cc2ccccc2)C(=O)N[C@H](C(=O)N[C@@H](CC(C)C)[C@@H](O)CC(=O)N[C@@H](CC(C)C)C(=O)N[C@@H](Cc2ccccc2)C(N)=O)C(C)C)cc1 (Ac-Y(Me)PFV[Sta]LF-NH2) | 0.034 µM
5 | CC[C@H](C)[C@H](NC(=O)C[C@H](O)[C@H](CC(C)C)NC(=O)[C@H](Cc1c[nH]cn1)NC(=O)[C@H](Cc1ccccc1)NC(=O)[C@@H]1CCCN1C(=O)[C@H](Cc1c[nH]cn1)NC(=O)[C@@H]1CCCN1)C(=O)N[C@@H](Cc1ccccc1)C(N)=O (H-PHPFH[Sta]IF-NH2) | 10 µM
6 | CC(=O)N[C@@H](Cc1cccc2ccccc12)C(=O)N1CCC[C@H]1C(=O)N[C@@H](Cc1ccccc1)C(=O)N[C@H](C(=O)N[C@@H](CC(C)C)[C@@H](O)CC(=O)N[C@@H](CC(C)C)C(=O)N[C@@H](Cc1ccccc1)C(N)=O)C(C)C (Ac-[1Nal]PFV[Sta]LF-NH2) | 0.05 µM
7 | CC(=O)N[C@@H](Cc1c[nH]cn1)C(=O)N1CCC[C@H]1C(=O)N[C@@H](Cc1ccccc1)C(=O)N[C@H](CC(C)C)C(=O)N[C@@H](CC(C)C)[C@@H](O)CC(=O)N[C@@H](CC(C)C)C(=O)N[C@@H](Cc1ccccc1)C(N)=O | ~1000 µM
8 | CC(=O)N[C@@H](Cc1c[nH]cn1)C(=O)N1CCC[C@H]1C(=O)N[C@@H](Cc1ccccc1)C(=O)N[C@@H](Cc1c[nH]cn1)C(=O)N[C@@H](CC(C)C)[C@@H](O)CC(=O)N[C@@H](CC(C)C)C(=O)N[C@@H](CC1CCCCC1)C(N)=O (Ac-HPFH[Sta]L[Cha]-NH2) | 0.16 µM
9 | CC(=O)N[C@@H](Cc1c[nH]cn1)C(=O)N1CCC[C@H]1C(=O)N[C@@H](Cc1ccccc1)C(=O)N[C@H](C(=O)N[C@@H](CC(C)C)[C@@H](O)CC(=O)N[C@@H](CC(C)C)C(=O)N[C@@H](Cc1ccccc1)C(N)=O)C(C)(C)C (Ac-HPF[Tle][Sta]LF-NH2) | 0.4 µM
10 | CC[C@H](C)[C@H](NC(=O)C[C@H](O)[C@H](CC1CCCCC1)NC(=O)[C@H](Cc1c[nH]cn1)NC(=O)[C@H](Cc1ccccc1)NC(=O)[C@@H]1CCCN1C(=O)[C@H](Cc1c[nH]cn1)NC(=O)[C@@H]1CCCN1)C(=O)N[C@@H](Cc1ccccc1)C(N)=O (H-PHPFH[ACHPA]IF-NH2) | 0.065 µM

The remaining lines, values ahead:

Row | IC50 | SMILES
11 | 0.37 µM | CC[C@H](C)[C@H](NC(=O)C[C@H](O)[C@H](Cc1ccccc1)NC(=O)[C@H](Cc1c[nH]cn1)NC(=O)[C@H](Cc1ccccc1)NC(=O)[C@@H]1CCCN1C(=O)[C@H](Cc1c[nH]cn1)NC(=O)[C@@H]1CCCN1)C(=O)N[C@@H](Cc1ccccc1)C(N)=O (H-PHPFH[Ahppa(3S,4S)]IF-NH2)
12 | 0.28 µM | CC(=O)N[C@H](C(=O)N1CCC[C@H]1C(=O)N[C@@H](Cc1ccccc1)C(=O)N[C@H](C(=O)N[C@@H](CC(C)C)[C@@H](O)CC(=O)N[C@@H](CC(C)C)C(=O)N[C@@H](Cc1ccccc1)C(N)=O)C(C)C)C1CCCCC1 (Ac-[Chg]PFV[Sta]LF-NH2)
13 | 0.15 µM | CC(=O)N[C@@H](Cc1cnc[nH]1)C(=O)N1CCC[C@H]1C(=O)N[C@@H](Cc1ccccc1)C(=O)N[C@@H](Cc1cnc[nH]1)C(=O)N[C@@H](Cc1ccccc1)[C@@H](O)CC(=O)N[C@@H](CC(C)C)C(=O)N[C@@H](Cc1ccccc1)C(N)=O (Ac-HPFH[Ahppa(3S,4S)]LF-NH2)
14 | 0.03 µM | CC(=O)N[C@@H](Cc1c[nH]cn1)C(=O)N1CCC[C@H]1C(=O)N[C@@H](Cc1ccccc1)C(=O)N[C@H](C(=O)N[C@@H](CC(C)C)[C@@H](O)CC(=O)N[C@@H](CC(C)C)C(=O)N[C@@H](Cc1ccccc1)C(N)=O)C(C)C
15 | 0.24 µM | CC(C)C[C@H](NC(=O)C[C@H](O)[C@H](CC(C)C)NC(=O)[C@H](Cc1cnc[nH]1)NC(=O)[C@H](Cc1ccccc1)NC(=O)[C@@H]1CCCN1C(=O)[C@H](Cc1cnc[nH]1)NC(=O)[C@@H]1CCCN1)C(=O)N[C@@H](Cc1ccccc1)C(N)=O (H-PHPFH[Sta]LF-NH2)
16 | ~1000 µM | CC(=O)N[C@@H](Cc1c[nH]cn1)C(=O)N1CCC[C@@H]1C(=O)N[C@H](C)C(=O)N[C@@H](Cc1c[nH]cn1)C(=O)N[C@@H](CC(C)C)[C@@H](O)CC(=O)N[C@@H](CC(C)C)C(=O)N[C@@H](Cc1ccccc1)C(N)=O
17 | 7.9 µM | CC(C)C[C@H](NC(=O)[C@H](Cc1c[nH]cn1)NC(=O)[C@H](Cc1ccccc1)NC(=O)[C@@H]1CCCN1C(=O)[C@H](Cc1c[nH]cn1)NC(=O)[C@@H]1CCCN1)[C@@H](O)CC(=O)N[C@@H](Cc1ccc(O)cc1)C(=O)N[C@@H](Cc1ccc(O)cc1)C(=O)N[C@@H](CO)C(=O)N[C@@H](CCCCN)C(N)=O (H-PHPFH[Sta]YYSK-NH2)
18 | 2.8 µM | CC(=O)N[C@@H](Cc1c[nH]cn1)C(=O)N1CCC[C@H]1C(=O)N[C@@H](Cc1ccccc1)C(=O)N[C@@H](Cc1c[nH]cn1)C(=O)N[C@@H](CC(C)C)[C@@H](O)CC(=O)N[C@H](C(=O)N[C@@H](Cc1ccccc1)C(N)=O)C(C)C (Ac-HPFH[Sta]VF-NH2)
19 | 2.5 µM | CC(=O)N[C@@H](Cc1cnc[nH]1)C(=O)N1CCC[C@H]1C(=O)N[C@@H](Cc1ccccc1)C(=O)N[C@H](C(=O)N[C@@H](CC(C)C)[C@@H](O)CC(=O)N[C@@H](CC(C)C)C(=O)N[C@@H](Cc1ccccc1)C(N)=O)C1CCCCC1 (Ac-HPF[Chg][Sta]LF-NH2)
20 | 0.27 µM | CC(=O)N[C@@H](Cc1cnc[nH]1)C(=O)N1CCC[C@H]1C(=O)N[C@@H](Cc1ccccc1)C(=O)N[C@@H](Cc1cnc[nH]1)C(=O)N[C@@H](CC(C)C)[C@@H](O)CC(=O)N[C@@H](CC(C)C)C(=O)N[C@H](C(N)=O)C(C)C (Ac-HPFH[Sta]LV-NH2)
21 | 1.6 µM | CC(C)C[C@H](NC(=O)[C@H](Cc1cnc[nH]1)NC(=O)[C@H](Cc1ccccc1)NC(=O)[C@@H]1CCCN1C(=O)[C@H](Cc1cnc[nH]1)NC(=O)[C@@H]1CCCN1)[C@@H](O)CC(=O)N[C@@H](Cc1ccc(O)cc1)C(=O)N[C@@H](Cc1ccc(O)cc1)C(N)=O (H-PHPFH[Sta]YY-NH2)
22 | ~1000 µM | CC(=O)N[C@@H](Cc1c[nH]cn1)C(=O)N1CCC[C@H]1C(=O)N[C@H](CC(C)C)C(=O)N[C@@H](Cc1c[nH]cn1)C(=O)N[C@@H](CC(C)C)[C@@H](O)CC(=O)N[C@@H](CC(C)C)C(=O)N[C@@H](Cc1ccccc1)C(N)=O
23 | ~1000 µM | CC(=O)N[C@@H](Cc1c[nH]cn1)C(=O)N1CCC[C@@H]1C(=O)N[C@@H](Cc1ccccc1)C(=O)N[C@H](C)C(=O)N[C@@H](CC(C)C)[C@@H](O)CC(=O)N[C@@H](CC(C)C)C(=O)N[C@@H](Cc1ccccc1)C(N)=O
